According to paper PMC6690187 (Cancer chemotherapy and pharmacology, 2012):

Assays:
[1] = Urinary and fecal excretion, higher dose in CD-1 mice; format: in vivo; conditions: 40 mg/kg i.v.
mouse plasma proteins = experiment: Binding to mouse plasma proteins; format: in vitro ADME; conditions: 37°C 1 h
In short: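 Test compound added to mouse plasma at 0.1, 1.0 and 10 μM and held at 37°C for 1 h; methanol replaced plasma in controls. Samples were centrifuged through 30 kDa ultrafiltration units at 2,000×g until dry. Filtrate (free, F) and unfiltered solution (total, T) were each measured in triplicate by HPLC-UV at 308 nm. Filter-bound amount (X) was included: % bound = [(T–F–X)/T] × 100.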

[2] = S9 metabolism, human hepatic S9 fractions; format: in vitro ADME; conditions: human S9 1 mg/ml, 10 μM, within an hour of incubation, 37°C
[3] = tested on: xenograft models of glioma (SF295), lung (H522), breast (MDA-MB-435), ovarian (OVCAR-3) cancers; conditions: SF295, H522, MDA-MB-435, OVCAR-3 xenografts; cited from earlier work
[4] = Pharmacokinetic studies in nude mice; format: in vivo, female athymic nude mice; conditions: for intact compound in plasma / time to highest plasma concentration: solution formulation
In short: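 Female athymic nude mice (~25 g) received a solution formulation (PEG400/EtOH/Tween 80/D5W) at 20 mg/kg i.v., 50 mg/kg i.p. or 100 mg/kg p.o. Others received a suspension (0.05% Tween 80/saline) at 15 mg/kg i.p. or 100 mg/kg p.o. Heparinized retro-orbital blood was taken from 5 min to 24 h (i.v.) or 10 min to 48 h, with ≥3 samples per time point. Plasma was extracted with acetonitrile and measured by HPLC-UV.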

[5] = tested on: MDA-MB-435 breast cancer xenograft; conditions: oral doses 70-280 mg/kg and i.v. dose 10 mg/kg; cited from earlier work
[6] = S9 metabolism, rat hepatic S9 fractions; format: in vitro ADME; conditions: rat S9 1 mg/ml, 10 μM, within an hour of incubation, 37°C
[7] = Urinary and fecal excretion after i.v. injection; format: in vivo, mice; conditions: i.v. injection 20 mg/kg, first 48 h, parent compound
In short: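 Female nude mice dosed i.v. (20 mg/kg, solution formulation) were housed in metabolic cages, and urine and feces were collected for up to 48 h. Containers and cages were rinsed twice with 0.9% saline. Urine and each wash were extracted directly, analysed separately and summed. Feces were homogenized in PBS (5 ml/g), extracted with acetonitrile and measured by HPLC. Results were expressed as % of dose.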

[8] = Pharmacokinetic and tissue distribution studies in CD-1 mice; format: in vivo, female CD-1 mice
[9] = Stability of ML-970 in mouse plasma; format: in vitro ADME; conditions: for compound remaining intact: 4°C
In short: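 Mouse plasma was spiked with 1 or 10 μM test compound. Samples were held at 37°C in a water bath (sampled at 5, 10, 20, 30 and 60 min and at 2, 4 and 8 h), at 4°C (0.5–24 h) or at −80°C (1, 2 and 4 weeks). Each sample was extracted and measured by HPLC-UV at 308 nm. Remaining amount was expressed as % of the starting concentration versus time.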

[10] = S9 metabolism, mouse hepatic S9 fractions; format: in vitro ADME; conditions: mouse S9 1 mg/ml, 10 μM, within an hour of incubation, 37°C
[11] = Preliminary pharmacokinetics; format: in vivo, female Sprague-Dawley rats; conditions: rats, oral 2.5 vs 5 mg/kg; exception intestine
In short: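 Female Sprague-Dawley rats received oral doses of 2.5 or 5 mg/kg in (PEG400/EtOH/Tween 80 = 6:3:1)/D5W = 1:2, either as a single dose or once daily for 5 days. Plasma was sampled at 1, 6 and 12 h. Lungs, liver, kidneys, small intestine and small-intestine contents were collected at 12 h on days 1 and 5. Tissues were homogenized in PBS, extracted with acetonitrile and analysed by HPLC.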

NCI60 = conditions: read-out: average GI50; NCI60 screening, cytotoxic activity; cited from earlier work
[12] = in vitro assays and xenograft studies; cited from earlier work
six different cell lines = conditions: cited from earlier work
[13] = nude mice, 0.05% Tween 80/Saline, i.p., 15 mg/kg, plasma
[14] = nude mice, 0.05% Tween 80/Saline, p.o., 100 mg/kg, plasma
[15] = nude mice, PEG400/EtOH/Tween 80/D5W, i.p., 50 mg/kg, plasma
[16] = nude mice, PEG400/EtOH/Tween 80/D5W, i.v., 20 mg/kg, plasma
[17] = nude mice, PEG400/EtOH/Tween 80/D5W, p.o., 100 mg/kg, plasma
[18] = CD-1 mice, PEG400/EtOH/Tween 80/D5W, i.v., 2.5 mg/kg, plasma
[19] = CD-1 mice, PEG400/EtOH/Tween 80/D5W, p.o., 2.5 mg/kg, plasma
[20] = CD-1 mice, PEG400/EtOH/Tween 80/D5W, p.o., 5 mg/kg, plasma

COc1cc2cc(C(=O)Nc3cc(N)c4ccccc4c3CCCl)[nH]c2c(OC)c1OC [ML-970]
compound excreted in urine ([1]; 48 h after treatment): about 1%
parental compound excreted in feces ([1]; first 8 h): less than 0.1%
binding to plasma proteins (mouse plasma proteins; 0.1 μM): 87.57%
binding to plasma proteins (mouse plasma proteins; 1.0 μM): 89.31%
binding to plasma proteins (mouse plasma proteins; 10.0 μM): 90.89%
loss of parent compound with S9 enzymes [2]: no significant loss of the parent compound
antitumor effects in xenograft models [3]: significant antitumor effects in all of the models
toxicity observed in pharmacokinetic studies ([4]; doses from 10 to 100 mg/kg, soluble and suspension formulations): did not observe any toxicity
AUC0~∞ [4, 13]: 5.35 µg·h/mL
CL or CL/F [4, 13]: 2.67 mL/g/h
Cmax [4, 13]: 1.16 µg/mL
MRT [4, 13]: 6.21 h
T1/2 [4, 13]: 6.14 h
Tmax [4, 13]: 60 min
AUC0~∞ [4, 14]: 11.52 µg·h/mL
CL or CL/F [4, 14]: 8.07 mL/g/h
Cmax [4, 14]: 1.52 µg/mL
MRT [4, 14]: 8.1 h
T1/2 [4, 14]: 6.73 h
Tmax [4, 14]: 60 min
intact compound in plasma ([4]; nude mice, 8 h after i.v. 20 mg/kg): still detectable
intact compound in plasma ([4]; nude mice, 24 h after i.p. 50 mg/kg): could still be detected
intact compound in plasma ([4]; nude mice, 24 h after p.o. 100 mg/kg): could still be detected
AUC0~∞ [4, 15]: 42.11 µg·h/mL
CL or CL/F [4, 15]: 1.19 mL/g/h
Cmax [4, 15]: 20.39 µg/mL
MRT [4, 15]: 2.5 h
T1/2 [4, 15]: 4.58 h
Tmax [4, 15]: 10.2 min
AUC0~∞ [4, 16]: 14.89 µg·h/mL
CL or CL/F [4, 16]: 1.35 mL/g/h
Cmax [4, 16]: 22.35 µg/mL
MRT [4, 16]: 0.87 h
T1/2 [4, 16]: 0.78 h
Tmax [4, 16]: 0 min
Vss [4, 16]: 1.18 mL/g
F^oral ([4]; nude mice, PEG400/EtOH/Tween 80/D5W, p.o., 100 mg/kg): 0.53
AUC0~∞ [4, 17]: 39.63 µg·h/mL
CL or CL/F [4, 17]: 2.52 mL/g/h
Cmax [4, 17]: 18.93 µg/mL
MRT [4, 17]: 2.82 h
T1/2 [4, 17]: 4.26 h
Tmax [4, 17]: 30 min
time to highest plasma concentration ([4]; nude mice, i.p. 50 mg/kg): 10 min
time to highest plasma concentration ([4]; nude mice, oral gavage 100 mg/kg): 30 min
tumor growth [5]: inhibited tumor growth
weight loss (index for host toxicity) [5]: no weight loss
loss of parent compound with S9 enzymes [6]: no significant loss of the parent compound
compound excreted in feces [7]: 1.14%
compound excreted in urine [7]: less than 0.5%
AUC0~∞ [8, 18]: 1.96 µg·h/mL
CL or CL/F [8, 18]: 1.27 mL/g/h
Cmax [8, 18]: 4.34 µg/mL
MRT [8, 18]: 2.76 h
T1/2 [8, 18]: 0.31 h
Tmax [8, 18]: 0 min
Vss [8, 18]: 3.52 mL/g
F^oral ([8]; CD-1 mice, PEG400/EtOH/Tween 80/D5W, p.o., 2.5 mg/kg): 0.43
AUC0~∞ [8, 19]: 0.85 µg·h/mL
CL or CL/F [8, 19]: 2.61 mL/g/h
Cmax [8, 19]: 0.55 µg/mL
MRT [8, 19]: 8.28 h
T1/2 [8, 19]: 10.73 h
Tmax [8, 19]: 4.8 min
F^oral ([8]; CD-1 mice, PEG400/EtOH/Tween 80/D5W, p.o., 5 mg/kg): 0.44
AUC0~∞ [8, 20]: 1.73 µg·h/mL
CL or CL/F [8, 20]: 3.22 mL/g/h
Cmax [8, 20]: 0.99 µg/mL
MRT [8, 20]: 1.8 h
T1/2 [8, 20]: 2.97 h
Tmax [8, 20]: 30 min
tissue distribution ([8]; mice, i.v. 2.5 mg/kg and p.o. 2.5 mg/kg, levels stayed relatively high for at least 24 h): high levels of ML-970 in the liver, gallbladder, and small intestine
compound remaining intact ([9]; 24-h storage (summary)): approximately 90%
compound remaining intact ([9]; 24 h, 1 μM): 88.6%
compound remaining intact ([9]; 24 h, 10 μM): 92.4%
compound remaining ([9]; 37°C, 8-h incubation, both 1 and 10 μM (summary)): approximately 70%
compound remaining ([9]; 37°C, 8 h, 1 μM): 70.9%
compound remaining ([9]; 37°C, 8 h, 10 μM): 70.2%
compound remaining ([9]; −80°C, 4 weeks, 1 μM): 87.5%
compound remaining ([9]; −80°C, 4 weeks, 10 μM): 89.8%
degradation on storage ([9]; −80°C, a week of storage): no significant degradation
loss of parent compound with S9 enzymes [10]: no significant loss of the parent compound
tissue concentrations between two doses [11]: no significant difference
GI50 (NCI60): 34 nM
liver and bone marrow toxicity compared with other CC-1065 analogs [12]: decreased liver and bone marrow toxicity
cell lines killed in hollow fiber assay (six different cell lines): efficiently killing six different cell lines
hollow fiber assay total score (six different cell lines): 54 points
